Laboratory results from ChEMBL document CHEMBL1145931, “Synthesis of a prodrug designed to release multiple inhibitors of the epidermal growth factor receptor tyrosine kinase and an alkylating agent: a novel tumor targeting concept” (J Med Chem, 2003).
pIC50: −log10 of the molar value.

Assays:
[1] = system: NIH3T3; assay: Inhibition of serum stimulated NIH3T3 cell proliferation; assay type: functional, cell-based; conditions: Mus musculus
How it was run: (§1)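 Cells were kept in DMEM with 10% FBS, grown to 70% confluence, PBS-washed and serum-starved for 24 h. They were then exposed to drug plus serum for 72 h, with DMSO at most 0.2%. Growth was measured by SRB staining after TCA fixation, OD 492 nm. IC50s are means from three experiments.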

[2] = Inhibition of serum stimulated NIH3T3/neu (ErbB2/neu expressing) cell proliferation; assay type: functional; how it was run: as §1
[3] = Half-life period in phosphate buffered saline (PBS); assay type: ADME
[4] = Half-life period in RPMI; assay type: ADME; conditions: RPMI medium
How it was run: (§2)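 Compound dissolved in a minimal amount of DMSO and diluted into RPMI-1640 with 10% FBS. Absorbance was monitored spectrophotometrically in a UV cell held at 37 °C. Half-life came from a one-phase exponential decay curve fit. Each value is from a single experiment.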

[5] = Inhibition of serum stimulated HER-14 (EGF-receptor expressing) cell proliferation; assay type: functional; how it was run: as §1
[6] = Half-life period in phosphate buffered saline (PBS); Not active; assay type: ADME; conditions: buffer
[7] = Half-life period in RPMI; Not active; assay type: ADME; how it was run: as §2
[8] = target: Epidermal growth factor receptor (Homo sapiens) (UniProt P00533); assay: Inhibition of epidermal growth factor receptor tyrosine kinase (EGFR TK)
Epidermal growth factor receptor (Homo sapiens), sequence (P00533 whole entry, looked up): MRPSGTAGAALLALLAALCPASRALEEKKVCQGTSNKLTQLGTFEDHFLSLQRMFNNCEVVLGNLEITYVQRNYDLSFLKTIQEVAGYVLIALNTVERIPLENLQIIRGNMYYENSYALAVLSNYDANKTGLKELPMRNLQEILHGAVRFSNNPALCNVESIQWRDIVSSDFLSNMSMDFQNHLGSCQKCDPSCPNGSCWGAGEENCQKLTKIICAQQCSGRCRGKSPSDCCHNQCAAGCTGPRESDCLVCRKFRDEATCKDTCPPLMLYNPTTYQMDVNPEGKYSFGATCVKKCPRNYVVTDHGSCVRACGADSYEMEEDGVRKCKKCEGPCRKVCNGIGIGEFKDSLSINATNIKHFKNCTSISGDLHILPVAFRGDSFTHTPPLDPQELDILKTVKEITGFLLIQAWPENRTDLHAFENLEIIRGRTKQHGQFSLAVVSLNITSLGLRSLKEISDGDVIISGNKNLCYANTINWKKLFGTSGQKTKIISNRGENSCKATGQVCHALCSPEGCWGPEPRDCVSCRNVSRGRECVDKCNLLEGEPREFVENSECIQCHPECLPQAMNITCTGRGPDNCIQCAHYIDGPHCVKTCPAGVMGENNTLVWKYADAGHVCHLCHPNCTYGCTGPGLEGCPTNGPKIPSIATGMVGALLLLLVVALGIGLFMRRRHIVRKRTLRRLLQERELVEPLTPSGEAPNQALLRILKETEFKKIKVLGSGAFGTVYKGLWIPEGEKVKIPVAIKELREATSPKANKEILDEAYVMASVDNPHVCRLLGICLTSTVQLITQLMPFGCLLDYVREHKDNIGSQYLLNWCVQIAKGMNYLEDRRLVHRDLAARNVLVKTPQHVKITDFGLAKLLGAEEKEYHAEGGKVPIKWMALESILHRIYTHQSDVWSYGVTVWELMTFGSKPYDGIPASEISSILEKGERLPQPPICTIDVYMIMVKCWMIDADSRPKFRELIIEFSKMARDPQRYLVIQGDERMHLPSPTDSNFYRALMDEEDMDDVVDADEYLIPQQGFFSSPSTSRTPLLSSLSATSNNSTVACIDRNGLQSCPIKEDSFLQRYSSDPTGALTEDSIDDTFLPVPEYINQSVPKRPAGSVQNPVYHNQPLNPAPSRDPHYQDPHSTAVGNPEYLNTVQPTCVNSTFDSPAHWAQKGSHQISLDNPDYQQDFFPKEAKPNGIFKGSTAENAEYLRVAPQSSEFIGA

| Compound | half-life [3] | half-life [4] | pIC50 [8] | pIC50 [1] | IC50 [2] | IC50 [5] | NA [6] | NA [7] |
| --- | --- | --- | --- | --- | --- | --- | --- | --- |
| Nc1ccc2ncnc(Nc3cccc(Br)c3)c2c1 |  |  |  | 4.84 | 0.42 µM | 10.4 µM | Not Active | Not Active |
| COc1cc2ncnc(Nc3cccc(Cl)c3)c2cc1OC.Cn1nnc2c(C(O)O)ncn2c1=O |  |  |  | 4.40 | 1.1 µM | 6.2 µM |  |  |
| C/N=N/Nc1ccc2ncnc(Nc3cccc(Br)c3)c2c1 | 1.13 h | 0.633 h |  | 3.82 | 0.09 µM | 8.8 µM |  |  |
| COc1cc2ncnc(Nc3cccc(Cl)c3)c2cc1OC [TYRPHOSTIN AG-1478] |  |  |  | 4.54 | 4 µM | 9.8 µM |  |  |

More lines, main results first:

| half-life [3] | half-life [4] | pIC50 [8] | Compound | pIC50 [1] | IC50 [2] | IC50 [5] | NA [6] | NA [7] |
| --- | --- | --- | --- | --- | --- | --- | --- | --- |
| 1.17 h | 0.667 h |  | CN(CO)/N=N/c1ccc2ncnc(Nc3cccc(Br)c3)c2c1 | 4.89 | 0.09 µM | 2.1 µM |  |  |
| > 3.33 h | > 3.33 h | 6.24 | CC(=O)N(C)/N=N/c1ccc2ncnc(Nc3cccc(C)c3)c2c1 | 3.70 | 60.6 µM | 149 µM |  |  |
| 1.4 h | 0.7 h | 6.89 | CC(=O)OCN(C)/N=N/c1ccc2ncnc(Nc3cccc(Br)c3)c2c1 | 4.81 | 0.21 µM | 3.4 µM |  |  |
| 1.15 h | 0.583 h |  | C/N=N/Nc1ccc2ncnc(Nc3cccc(C)c3)c2c1 | 3.90 | 16.5 µM | 28.9 µM |  |  |
